Rows were chosen to be rich in hits. Some 3.1% of all compounds tested hit in one or more screens of this group.
rRNA inh HTS: reduced GFP signal of wild-type E. coli, primary screen, bacterial rRNA inhibitor project, GFP/RFP fluorescence, OD600, single point. E. coli WT GFP vs humanized-ribosome RFP mutants, 24 h; active compounds read low; DMSO median 0, no signal -100. GFP signal change (wild-type ribosome), % (no concentration beside the values). hit rate 1.6% among 350,000. AID 720706, 2013;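 active = significant combined selectivity score with lowered wild-type GFP, culture density cut under 30%, mutant RFP and density less affected; inactive = any of these conditions unmet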
DENV2 CPE rescue: inhibitors of DENV2 cytopathic effect, primary screen, cell-based, plate reader, single concentration. DENV2-infected cells, cytopathic effect rescue. CPE inhibition, % at 9.99 µM. hit rate 1.7% among 350,000. AID 651640, 2012; in the data active = CPE inhibition above about 20%, passing the limit was not always enough; inconclusive = no clear call, values can overlap the other calls; tested in BHK-21 cells;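 note: 0% = median of neutral control wells and 100% = median of positive control wells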
E-selectin induc: E-selectin induction in HUVECs, primary screen, imaging, HUVEC, immunofluorescence imaging, single point | P16581 | normalized: neutral wells 0, TNF-alpha wells 100 | activation, % at 7.58 µM | hit rate 0.37% among 260,000 | AID 686992, 2013;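 active = mean E-selectin-positive cell signal at least 10% of the positive control, reached in at least 60% of replicates, without over 20% cell loss; inconclusive = no rule given, readout overlaps actives, possibly toxicity-flagged; inactive = the rest, including those meeting only one limit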
Target sequence (P16581 whole entry, looked up): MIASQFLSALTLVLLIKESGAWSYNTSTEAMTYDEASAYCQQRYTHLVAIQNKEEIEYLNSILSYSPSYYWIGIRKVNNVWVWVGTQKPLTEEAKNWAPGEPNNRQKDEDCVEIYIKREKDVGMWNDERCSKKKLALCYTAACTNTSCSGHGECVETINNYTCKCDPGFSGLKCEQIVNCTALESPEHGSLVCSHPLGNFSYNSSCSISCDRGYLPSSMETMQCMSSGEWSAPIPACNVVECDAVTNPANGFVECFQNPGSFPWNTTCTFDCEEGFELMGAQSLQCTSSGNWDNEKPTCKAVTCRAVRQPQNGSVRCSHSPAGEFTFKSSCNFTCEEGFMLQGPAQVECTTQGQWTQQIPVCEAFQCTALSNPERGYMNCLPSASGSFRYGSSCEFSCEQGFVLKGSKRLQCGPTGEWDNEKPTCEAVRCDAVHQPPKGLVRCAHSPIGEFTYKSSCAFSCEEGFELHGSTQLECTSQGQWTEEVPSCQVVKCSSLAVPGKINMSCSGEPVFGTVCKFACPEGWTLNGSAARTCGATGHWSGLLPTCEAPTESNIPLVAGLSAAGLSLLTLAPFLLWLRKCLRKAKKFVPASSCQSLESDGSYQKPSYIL
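System: HUVEC / Compound: single concentration / Signal: immunofluorescence imaging / Read-out: percent E-selectin-positive cells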
Cneo AK release: Cryptococcus neoformans cell lysis inducers, primary screen, AK release luminescence, single concentration; C. neoformans lysis, adenylate kinase release luminescence, 4 h; normalised: neutral wells 0, clomiphene wells 100; lysis activity, % at 15 µM; hit rate 0.2% among 360,000; AID 651654, 2012;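 active = mean lysis activity across replicates of at least 80%, whatever share of replicates individually reach that level; inactive = mean lysis activity below 80%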
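Assay system: C. neoformans cells. Amount: yeast cell density of 5 × 10^6 cells/mL. Technique: AK luminescence. Buffer or medium: YPD. Times: static 4 h at 37 °C with compound, 1 h detection. Dosing: single-point compound dose. Read-out: lysis from increased AK signal.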
miR122 inh: miR-122 Renilla sensor signal increase in Huh7, primary screen, miR-122 inhibitor project, cell-based, single point, plate reader; Huh7 miR-122 Renilla luciferase sensor, 48 h; neutral wells = 0, positive control = 100; activation (reporter increase), % at 12.5 µM; hit rate 0.3% among 340,000;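 active = mean replicate activation score at least 90 and every replicate individually at or above 90; inconclusive = only one of the two criteria met; inactive = neither criterion met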;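 note: higher luciferase means less miR-122 activity so hits act as miR-122 inhibitors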
AID977621: growth inhibition of wild-type GFP E. coli, dose response, H69 mutant RFP, cherry-pick | 1,900 tested, under 10 active | E. coli wild-type GFP strain growth, fluorescence, 24 h | activity change, negative = inhibition at 50 µM | shares compounds with rRNA inh HTS;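 active = Wild-type ribosome reporter drop at least double the humanized mutant ribosome reporter drop, growth loss under a set limit; inconclusive = no clear call, values can overlap the other calls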;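 note: wild-type GFP and H69 mutant RFP strains grown together 50/50 in each well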
AID977628: E. coli growth inhibition, wild-type GFP versus h24 humanized RFP strain, dose response, h24 mutant RFP vs wild-type GFP, cherry-pick; shares compounds with rRNA inh HTS; E. coli WT GFP strain growth, fluorescence, 24 h; activity change, negative = inhibition at 50 µM; 1,900 tested, under 10 active; AID 977628, 2014;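 active = compound lowering the normal-ribosome reporter at least twice as much as the humanized-ribosome reporter, growth loss under a set limit; inconclusive = no clear call, values can overlap the other calls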;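 note: wild-type GFP and h24 humanized RFP strains co-cultured 1 to 1 per well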
Active calls of the source: *; ? = inconclusive; / = no result given; [ ] = remark or other dose.

SMILES	rRNA inh HTS	DENV2 CPE rescue	E-selectin induc	Cneo AK release	miR122 inh	AID977621	AID977628
O=C(NCc1ccc2c(c1)OCO2)c1cc(COc2c(F)cccc2F)on1	-9	-6	-1	0	-4	/	/
CCN(c1ccccc1)S(=O)(=O)c1ccc(Cl)c(C(=O)NCc2ccco2)c1	-21*	3	/	0	5	-19	/
CC(C)NC(=O)N(C)C[C@H]1Oc2ccc(NS(C)(=O)=O)cc2CC(=O)N(C)C[C@H]1C	0	/	/	/	/	/	/
COc1ccc(NC(=O)c2cccnc2SC)cc1S(=O)(=O)N1CCCCC1	-25*	-4	2	/	/	?	/
Oc1ccc(-c2csc(Nc3ncccn3)n2)cc1	-17*	0	1	/	-6	-21	-15
C[C@@H]1CCCCO[C@@H](CN(C)C(=O)Nc2ccccc2)[C@H](C)CN([C@@H](C)CO)C(=O)c2cc(NC(=O)Nc3ccc(C(F)(F)F)cc3)ccc2O1	5	/	/	/	/	/	/
COc1ccc(C#Cc2ccc([C@@H]3[C@H](CO)N4C(=O)CN(C(=O)c5ccncc5)C[C@@H]34)cc2)cc1	3	-5	2	/	/	/	/
CCCN1C[C@@H](C)[C@@H](OC)CN(C)C(=O)c2cc(NC(=O)COC)ccc2OC[C@@H]1C	0	/	0	58	0[16.7 µM]	/	/
CC(=O)Nc1cccc(OCCCOc2ccc([N+](=O)[O-])cc2)c1	3	-2	2	/	/	/	/
Cc1csc2c(N3CCC(C(=O)O)CC3)ncnc12	-32*	-4	0	/	/	/	?
C[C@H](CO)N1C[C@H](C)[C@H](CN(C)C(=O)Nc2ccccc2)Oc2ccc(NC(=O)Nc3ccccc3)cc2CC1=O	1	11	0	-4	1[16.7 µM]	/	/
COc1cccc(SCC(=O)N2CCN(c3ccccc3)CC2)c1	-23*	-6	/	4	/	-12	?
COc1ccc(S(=O)(=O)N2CCOc3ccccc32)cc1	-22*	1	1	-2	53	0.4	-17
O=C(Nc1nc(-c2ccccc2)cs1)c1cccs1	/	/	/	-7	2	/	/
C[C@H](CO)N1C[C@H](C)[C@@H](CN(C)Cc2ccccc2)Oc2cc(C3=CCCCC3)ccc2S1(=O)=O	-2	/	1	/	51[16.7 µM]	/	/
CCOC(=O)c1c(NCc2ccccc2)n[nH]c1C	10	?	-1	1	-1	/	/
NC(=O)c1ccsc1NC(=O)COC(=O)CSc1ccc(Cl)cc1	-21*	1	/	-3	0	/	?
CCOc1ccc(OCc2ccc(C(=O)NN)o2)cc1	-13	3	9	/	/	/	/
COc1ccc(-c2csc(NC(=O)c3ccoc3C)n2)cc1	-25*	-5	1	/	/	/	-7.2
O=C(NCc1ccccc1)c1ccc(-c2cn[nH]c2)c2ccoc12	-20*	-6	0	-2	41	2.6	-8.2
C[C@H](CO)N1C[C@H](C)[C@@H](CN(C)Cc2ccc(C(=O)O)cc2)OCCCC[C@H](C)Oc2ccc(NS(=O)(=O)c3cccs3)cc2C1=O	3	-3	0	2	-4[16.7 µM]	/	/
CSc1ccccc1NC(=O)c1ccccc1N(Cc1ccccc1)S(C)(=O)=O	-24*	0	/	0	-6	-1.6	/
C=CC1c2ccccc2/C=C(C(=O)OC)\C(C(=O)OC)=C/N1Cc1ccc(OC)cc1 (stereo not drawn)	/	-7	/	11	/	/	/
CCS(=O)(=O)N1CC2(CN[C@@H](CO)c3c2c2ccc(OC)cc2n3C)C1	2	-15	1	/	/	/	/
Cc1cc(F)ccc1-c1cc(C(=O)NCC2CCCCC2)[nH]n1	-36*	-2	1	-1	-2	/	?
SMILES	rRNA inh HTS	DENV2 CPE rescue	E-selectin induc	Cneo AK release	miR122 inh	AID977621	AID977628
CC(C)(C)S(=O)(=O)Cc1nc(-c2ccc(Cl)c(Cl)c2)cs1	-15*	-4	0	/	/	-1	-2.6
C[C@H](CO)N1C[C@H](C)[C@@H](CN(C)C(=O)C2CC2)Oc2ncc(C#Cc3ccccc3F)cc2C1=O	0	-4	3	-8	7[16.7 µM]	/	/
CCCNC(=O)N1[C@@H](CO)[C@H](c2ccccc2)C12CN(C(=O)c1cccnc1)C2	2	/	/	/	/	/	/
CN(C(=O)c1ccc(F)cc1)c1ccc(OCC(=O)Nc2ccccc2C(=O)O)cc1	-14*	10	0	-1	-3	-0.79	?
CC(C)C[C@@H]1COCc2cn(nn2)CC[C@H](Cc2cccc(Cl)c2)C(=O)N1	0	/	/	/	/	/	/
Cc1noc(C)c1NC(=O)Nc1ccc2c(c1)C(=O)N([C@@H](C)CO)C[C@H](C)[C@H](CN(C)C(=O)Nc1ccc3c(c1)OCO3)OCCCC[C@H](C)O2	2	-4	0	-1	-4[16.7 µM]	/	?
CC(C)CNC(=O)c1cccc(NC(=O)C(C)Oc2ccccc2)c1 (stereo not drawn)	-24*	-10	/	/	3	-16	-12
Cc1noc(C)c1NC(=O)N(C)C[C@H]1Oc2ccc(NC(=O)C3CC3)cc2CC(=O)N([C@H](C)CO)C[C@H]1C	2	5	0	-2	6[16.7 µM]	/	/
O=C(Nc1ccc(Nc2ccccc2)cc1)c1c(Cl)cccc1Cl	-34*	-14	/	-1	5	-16	/
CC(C)(Nc1ccccc1)C(=O)c1ccccc1	-20*	/	/	-3	4	-2.9	?
COc1cccc(-c2ccc3c(c2)[C@H]2[C@H](CCN2C(=O)Cc2ccccc2)[C@@H](CO)N3)c1	-60	-24	1	36	5[16.7 µM]	/	/
O=C(Nc1ccc2nc(-c3cccnc3)[nH]c2c1)c1ccco1	-31*	7	0	-5	2	-13	/
Cc1noc(C)c1S(=O)(=O)Nc1ccc2c(c1)C(=O)N([C@H](C)CO)C[C@@H](C)[C@H](CN(C)C(=O)Nc1ccc(F)cc1)O2	0	/	0	/	-2[16.7 µM]	/	/
COc1ccc(OC)c(-c2nn(-c3ccccc3)cc2C(=O)N2CCc3ccccc3C2)c1	-16*	-2	/	-1	/	-13	/
COc1ccc(C#Cc2ccc([C@@H]3[C@@H](CO)N4CCCCN(C(=O)Nc5ccc(F)cc5)C[C@H]34)cc2)cc1	-48*	-13	-1	0	-14[16.7 µM]	/	?
C[C@@H]1CCCCO[C@@H](CN(C)C(=O)c2ccccc2)[C@H](C)CN([C@@H](C)CO)C(=O)c2cc(NC(=O)Cc3ccccc3)ccc2O1	-25*	-2	0	0	-4[16.7 µM]	/	?
